Screens deposited in PubChem BioAssay by several laboratories.
CHOP UPR activ – apoptotic UPR (CHOP) activation. activation, % at 10 µM. 0.34% of 330,000 active. CHO-CHOP luciferase reporter, luminescence; percent of tunicamycin response over DMSO baseline. AID 449763;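 active = at 10 µM dose, activation of 40% or more, normalized to positive control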
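Assay system: CHO-CHOP cells, stable luciferase reporter of PERK-eIF2a-CHOP signalling / Buffer or medium: F12 plus 10% serum / Compound dosing: one dose, 10 µM in 0.5% DMSO / Times: 6 h compound treatment, 37 °C / Technique: luciferase luminescence / Read-out: % reporter activation, DMSO baseline versus tunicamycin full activation / Benchmarks: tunicamycin and DMSO controls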
XBP1 UPR activ – activators of adaptive arm of unfolded protein response (XBP1); CHO-XBP1 luciferase reporter, IRE1-XBP1 UPR activation, luminescence; percent of tunicamycin response, DMSO as zero; activation, % at 20 µM; 0.33% of 330,000 active; AID 463104;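 active = versus positive control, 20 µM dose yields 30% or more activation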
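Material: CHO-XBP1 cells stably carrying IRE1-XBP1-driven luciferase reporter | Medium: F12 with 10% serum | Compound dosing: 20 µM single concentration, DMSO 1% | Incubation: Overnight seeding at 37 °C, 6 h compound treatment at 37 °C | Detection: Steady-Glo luminescence read | Read-out basis: % activation of reporter signal versus tunicamycin and DMSO controls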
CHOP inhibitor – blocks CHOP induction under ER stress | AID 2732 | inhibition, % at 10 µM | CHO-K1 CHOP-promoter luciferase, tunicamycin-induced, 15-18 h | 3.8% of 220,000 active;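 active = compounds that reduced the stress-induced luciferase reporter signal by more than about 70% of percent inhibition, limit read from the data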
CTSL1 counter – counter-screen for PFM18AAP inhibitors: inhibitors of F. hepatica cathepsin L1; inhibition, % at 5.96 µM; AID 1906; recombinant F. hepatica cathepsin L1, Z-Leu-Arg-MCA fluorescence; 0.49% of 300,000 active;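 active = inhibition above the mean of all tested compounds plus 3 SD, set per screening campaign, cut at about 17% in these data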
UCH37 inh – blocks the human deubiquitinase UCH37 | inhibition, % (no concentration beside the values) | 0.33% of 330,000 active | Q9Y5K5 | purified proteasome/UCH37, Ub-AMC cleavage fluorescence;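 active = mean inhibition over replicate wells above about 20%, limit read from the data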
Target sequence (Q9Y5K5 whole entry, looked up): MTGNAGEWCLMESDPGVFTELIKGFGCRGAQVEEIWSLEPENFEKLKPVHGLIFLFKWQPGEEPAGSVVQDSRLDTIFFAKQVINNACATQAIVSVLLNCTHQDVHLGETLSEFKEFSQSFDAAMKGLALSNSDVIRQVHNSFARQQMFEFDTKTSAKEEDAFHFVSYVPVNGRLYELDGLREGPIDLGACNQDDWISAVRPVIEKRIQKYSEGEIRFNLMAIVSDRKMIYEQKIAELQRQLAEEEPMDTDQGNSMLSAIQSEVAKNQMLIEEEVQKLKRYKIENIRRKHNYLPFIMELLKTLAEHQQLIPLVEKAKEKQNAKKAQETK
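Material: human UCH37 enzyme supplied as purified proteasome complex. Measure: % inhibition of Ub-AMC cleavage fluorescence. Medium: pH 7.4 Tris-HCl (50 mM) with ovalbumin, ATP-MgCl2, DTT. Times: 30 min preincubation with enzyme, 25 min cleavage at room temperature. Detection: AMC fluorescence intensity at 355/460 nm.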
XBP1 UPR conf – confirmation of adaptive unfolded protein response (XBP1) activators | shares compounds with XBP1 UPR activ | CHO-XBP1 IRE1-XBP1 luciferase reporter, luminescence | activation, % at 20 µM | 63% of 1,000 active;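 active = reporter signal at least 30% of the positive control's activation in two or more of four replicate wells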
Numbers stand for hits; - = inactive; . = not tested or not shown. The full list was thinned out, with hits kept by preference.

SMILES | CHOP UPR activ | XBP1 UPR activ | CHOP inhibitor | CTSL1 counter | UCH37 inh | XBP1 UPR conf
COC(=O)c1c(NC(=O)c2ccoc2C)sc2c1CCC2 | - | - | - | - | - | .
CCCCc1ccc(C(C)=NNC(=O)C2CCCC2)cc1 | . | . | . | . | - | .
O=C(Oc1ccc2c(c1)OCC2=O)c1ccccc1 | - | 37 | - | - | - | -
COc1cc(-c2noc(C)c2/C=C/c2ccc(OC(C)=O)cc2)cc(OC)c1OC | - | 31.9 | . | - | - | 32.2
Cc1cccc(-n2ncc3c(NCc4cccnc4)ncnc32)c1 | - | - | - | - | - | .
O=C(Nc1ccc([N+](=O)[O-])cc1)c1nc[nH]c1C(=O)NC1CCCCC1 | - | 166 | - | - | - | 172
COc1ccc(Oc2ccccc2/C=N/O)cc1 | - | - | - | - | . | .
Cc1ccc(NS(=O)(=O)c2cc([N+](=O)[O-])ccc2N/N=C/c2sc(N3CCOCC3)nc2-c2ccccc2)c(C)c1 | - | 36 | - | - | . | 31
Cc1c(CCOC(=O)CC23CC4CC(CC(C4)C2)C3)sc[n+]1CC(=O)c1ccc(Br)cc1 | - | 34 | - | - | . | -
COc1ccc(C(CCNC(C)c2ccccc2)c2ccc(F)cc2)cc1 (stereo unspecified) | - | 45.5 | - | - | - | 63.2
CC1=CC(C)(C)N2C(=O)C(=O)c3cc(OC(=O)c4ccco4)cc1c32 | - | 40.8 | - | - | - | 57.2
CN1/C(=C/C=NNC(=O)c2ccc([N+](=O)[O-])cc2)C(C)(C)c2ccccc21 | . | . | . | . | - | .
O=C(NC1CCCCC1)c1cccc2c1C(=O)c1ccc(-c3ccc(OC(F)(F)F)cc3)cc1S2(=O)=O | - | 75 | . | . | - | 67
CC(C)c1cccc(-c2ccc3c(c2)S(=O)(=O)c2cccc(C(=O)NC4CCCC4)c2C3=O)c1 | - | 33 | . | . | - | -
COc1ccc(Cl)cc1N=Cc1c(O)c2ccccc2oc1=O | - | 42 | . | - | - | -
Cc1nc(N2CCN(C(=O)c3cnccn3)CC2)c2c3c(sc2n1)CC(C(C)(C)C)CC3 (stereo unspecified) | - | 34.1 | . | - | - | -
CC(C)(C)C1CCc2sc(-c3nnc(CCl)o3)cc2C1 (stereo unspecified) | - | 44 | - | - | - | -
CC(=NNC(=O)c1cc(-c2ccccc2)nc2c(Cl)cccc12)c1cccnc1 | . | . | . | . | - | .
COc1cc(C=NN(c2ccccc2)c2ccccc2)ccc1O | . | . | . | . | - | .
CSc1nc2ccc3nc(NC(=O)c4ccc(C)cc4)sc3c2s1 | - | - | - | - | - | .
CC(C)OCc1c(C(=O)OC/C(O)=C(\C#N)c2nc3ccccc3[nH]2)oc2ccccc12 | - | - | - | - | - | .
COc1cc(NC(=O)c2cccs2)ccc1NC(=O)c1cc2ccccc2o1 | - | 68.7 | 91.2 | - | - | 37.0
CCN(CC)CCOc1ncnc2c1oc1ccccc12 | - | - | - | - | - | .
COc1cc(/C=C/c2ccc3cccc(O)c3n2)cc(OC)c1OC | 338.8 | 77.1 | . | - | - | -
CC1CCCCN1C(=O)Cn1c(=O)n(-c2ccc(F)cc2)c(=O)c2sccc21 (stereo unspecified) | - | - | - | - | - | .
SMILES | CHOP UPR activ | XBP1 UPR activ | CHOP inhibitor | CTSL1 counter | UCH37 inh | XBP1 UPR conf
COc1cc(C(=O)N/N=C/c2ccsc2C)cc(OC)c1OC | - | 30.4 | - | - | . | -
CC(=NNc1cc(N2CCCCC2)nc(C)n1)c1ccc(Br)cc1 | . | . | . | . | - | .
Cc1ccc(NC(=O)CSc2ccccc2NC(=O)c2cccc(Cl)c2)cc1Cl | - | 35.6 | - | - | - | -
COc1ccc2cc3cc(C(=O)NCc4ccco4)oc3nc2c1 | - | - | - | - | - | .
O=C(/C=C/c1ccc2c(c1)OCO2)Nc1c(C(=O)O)[nH]c2ccccc12 | - | - | - | - | . | .
O=C(NCCc1ccncc1)Nc1cccc(Cl)c1 | - | - | - | - | - | .
Cn1nnnc1Sc1ncnc2scc(-c3ccc(Br)cc3)c12 | - | 99.6 | . | . | - | 140.8
CN(C)S(=O)(=O)N1CCN(CC(O)COc2ccc3cc(Br)ccc3c2)CC1 (stereo unspecified) | - | - | - | - | - | .
CCC(Sc1nnc2c3ccccc3n(CC)c2n1)C(=O)Nc1sc2c(c1C#N)CCCC2 (stereo unspecified) | - | 163 | - | - | - | 157
COC(=O)c1sc(NC(=O)c2cnccn2)c(C(=O)OC)c1C | - | 41.2 | . | - | - | -
Cc1cccc(N=C2NN=C(c3ccc4c(c3)OCCO4)CS2)c1 | - | - | - | - | - | .
C/C(=N/NC(=O)c1ccc(C)s1)c1cccc(NC(=O)COc2ccc(Cl)cc2C)c1 | - | 56 | - | - | . | 56
Cc1cc(N2CCN(C(=O)c3ccco3)CC2)n2nc(C)c(-c3ccccc3)c2n1 | . | . | - | . | - | .
Cn1ncc(N=Cc2c(O)ccc3ccccc23)c1C(=O)Nc1cccc(Cl)c1 | - | 98.7 | 75.8 | - | - | 80.2
COc1ccc(N(CC(=O)Nc2c(C)n(C)n(-c3ccccc3)c2=O)S(=O)(=O)c2ccccc2)cc1OC | - | 90 | - | - | - | -
O=C(COC(=O)CSc1ccc(F)cc1)NCCCc1ccccc1 | - | 44 | . | - | - | -
CC(=NNC(=O)C1COc2ccccc2O1)c1ccc(N2CCOCC2)cc1 (stereo unspecified) | . | . | . | . | - | .
O=C(CC=NOCc1ccc([N+](=O)[O-])cc1)Nc1ccc(Cl)cc1 | . | . | . | . | - | .
Cc1nc(Sc2nnnn2C)c2c3c(sc2n1)CCC3 | - | 37.1 | - | - | - | -
CC12CN3CCN(CC(C3)C1=NN=Cc1cccc([N+](=O)[O-])c1)C2 | . | . | . | . | - | .
CCOc1ccc(NC(=O)C(Cc2ccccc2)N2C(=O)c3cccc4cccc(c34)C2=O)cc1 (stereo unspecified) | - | 64.9 | - | - | - | 68.7
COc1ccc(-c2cc3nc(C)c(CCC(=O)NCc4ccco4)c(C)n3n2)c(OC)c1 | - | - | - | - | - | .
CNC(=O)CON=Cc1ccc(N(C)C)cc1 | . | . | . | . | - | .
C=CCSc1nnc(-c2sc(-c3ccccc3)nc2C)n1C | - | - | - | - | - | .
CSc1ccccc1NC(=O)CSCc1ccc(Br)cc1 | - | - | - | - | - | .
COC(=O)c1nn(-c2ccccc2)nc1-c1nn(-c2ccccc2)nc1C(=O)OC | - | 39 | - | - | - | -
CC(C)c1ccc(C=NNC(=O)C(=O)NCCCN2CCOCC2)cc1 | . | . | . | . | - | .
CCCCN1C(=O)/C(=C2/Sc3ccc(OC)cc3N2CC)SC1=S | - | 93.5 | . | - | - | 49.4
C[C@@H]1CN([C@H](C)CO)C(=O)Cc2cc(NS(=O)(=O)c3ccc(Cl)cc3)ccc2O[C@H]1CN(C)Cc1ccc(C(F)(F)F)cc1 | - | 47.5 | . | . | - | -
